# Screening data: PubChem, several laboratories
# UPR XBP1 act = activators of adaptive arm of unfolded protein response (XBP1) | CHO-XBP1 luciferase reporter, IRE1-XBP1 UPR activation, luminescence; percent of tunicamycin response, DMSO as zero | activation, % at 20 µM | 330,000 tested, 0.33% active | AID 463104;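 active = versus positive control, 20 µM dose yields 30% or more activation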
#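 Material: IRE1-XBP1 luciferase reporter CHO line / Quantity: one thousand reporter cells per well / Buffer or medium: F12 with 10% serum / Compound: 20 µM single concentration, DMSO 1% / Times: 6 h treatment, 37 °C / Detection: Steady-Glo luciferase glow luminescence, 10 min after reagent addition / Benchmarks: tunicamycin high, DMSO low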
# CHOP UPR activ = apoptotic UPR (CHOP) activation | AID 449763 | activation, % at 10 µM | 330,000 tested, 0.34% active | CHO-CHOP luciferase reporter, luminescence; percent of tunicamycin response over DMSO baseline;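 active = at 10 µM dose, activation of 40% or more, normalized to positive control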
#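 Dosing – one dose, 10 µM in 0.5% DMSO · System – CHO-CHOP cells, stable luciferase reporter of PERK-eIF2a-CHOP signalling · Input – 500 cells/well · Control set – tunicamycin 10 µg/mL final as positive, DMSO-only wells as negative · Timing – 6 h compound treatment, 37 °C · Measure – % activation vs tunicamycin · Technique – luminescence read with Steady-Glo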
# Bfl-1 A1 inh = inhibitors of the anti-apoptotic protein A1, read as caspase activation. MEF A1-2A-BIM cells, Caspase-Glo 3/7 luminescence, 3 h; percent of clofoctol response, vehicle zero. 330,000 tested, 0.066% active. caspase activation, % (no concentration beside the values);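 active = over half of replicate activation scores above 10%, or exactly half above 10 with the replicate mean above 10; inconclusive = replicate mean below 10 yet half the replicates above 10; inactive = over half of replicates below 10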
# CHOP inhibitor = inhibitors of CHOP induction in ER stress response; CHO-K1 CHOP-promoter luciferase, tunicamycin-induced, 15-18 h; inhibition, % at 10 µM; 220,000 tested, 3.8% active;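 active = compounds that reduced the stress-induced luciferase reporter signal by more than about 70% of percent inhibition, limit read from the data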
# Numbers stand for hits; n = inactive; u = inconclusive; x = no result given. Shown is part of a subset that was picked to be rich in hits.
SMILES,UPR XBP1 act,CHOP UPR activ,Bfl-1 A1 inh,CHOP inhibitor
Cc1c(N=Nc2c(-c3ccc([N+](=O)[O-])cc3)[nH]n(C(N)=S)c2=O)cccc1[N+](=O)[O-],x,x,x,106
CCOCCn1c(SCc2ccc(C)cc2)nc2c1c(=O)[nH]c(=O)n2C,n,n,n,n
CCOc1cc(/C=C2\SC(=N)N(c3nccs3)C2=O)ccc1OCCN1CCOCC1,n,n,n,n
CC(C)N1CCc2c(sc(NC(=O)c3ccc([N+](=O)[O-])o3)c2C(N)=O)C1,n,n,n,x
CCc1ccc(NS(=O)(=O)c2ccc(OC)c(C)c2)cc1,n,n,n,85.1
CCN(CC(=O)NCc1cccs1)C(=O)COc1ccccc1C#N,n,n,n,x
CCC(=O)OCCNc1cc(Sc2nccn2C)c2nonc2c1[N+](=O)[O-],x,x,n,109.1
CCN1C(=O)/C(=C/c2cc(C)n(C)c2C)SC1=Nc1ccc(OC)cc1,n,n,n,n
O=C(Cc1cccs1)NCc1ccncc1,n,n,n,n
Cc1ccc(NS(=O)(=O)c2cc([N+](=O)[O-])ccc2NNC(=S)Nc2cc(C)ccc2C)c(C)c1,n,n,n,88.8
NCCc1nnc(SCC(=O)Nc2cccc(Cl)c2)o1,n,n,n,x
CCOC(=O)Cn1nc(-c2ccccc2)c2cnc3ccc(C)cc3c21,n,n,n,73
Cc1ccc(Nc2cc(C)c3ccc(O)cc3n2)cc1C,n,n,n,79
Cc1ccc(SCC2(O)CCN(C(=O)c3ccc(Cl)cc3)CC2)cc1,n,n,n,82
CC(=O)Nc1ccc(Oc2nc(C(F)(F)F)nc3ccccc23)cc1,n,n,n,x
COC(=O)C1=C(C)N=C2SC(C)C(=O)N2C1c1ccc(C(=O)OC)cc1 (stereo not drawn),n,n,n,n
Cc1c(NS(=O)(=O)c2ccc3c(c2)NC(=O)CC(=O)N3)cccc1[N+](=O)[O-],n,n,n,x
COc1ccc(-c2cc(C(F)(F)F)nc(S(=O)(=O)CCC(=O)N3CCOCC3)n2)cc1,n,n,n,n
O=C(N/N=C1/CC(c2ccccc2)Oc2ccccc21)C1CC1 (stereo not drawn),n,n,n,93.0
Fc1cccc(Cl)c1CSc1nnc(CNc2ccccc2)o1,n,n,n,n
CCOc1ccc(N(CC(=O)NCCSCc2ccccc2)S(=O)(=O)c2ccccc2)cc1,n,n,n,x
CC(=O)N1CCN(S(=O)(=O)c2ccc(S(=O)(=O)N3CCCC(C)C3)cc2)CC1 (stereo not drawn),n,n,n,x
Clc1ccc(/C=N/N2CCCCC2)cc1,n,n,n,n
O=C1c2ccccc2C(=O)C2OC12 (stereo not drawn),n,66,n,x
CCOC(=O)c1cnc(SC)nc1N,n,n,n,n
SMILES,UPR XBP1 act,CHOP UPR activ,Bfl-1 A1 inh,CHOP inhibitor
CN(C)CCCN(C(=O)c1cc2cc([N+](=O)[O-])ccc2s1)c1nc2cc3c(cc2s1)OCCO3,n,n,8.4,x
Cc1cc(C)c(C)c(OCCCCn2cnc3ccccc3c2=O)c1,n,n,n,91
COc1ccc(CCNc2ccc(C(CC(N)=O)NC(=O)Cc3cccc4ccccc34)cc2[N+](=O)[O-])cc1 (stereo not drawn),n,n,n,n
Cc1ccccc1NC(=O)COC(=O)c1ccc(S(C)(=O)=O)c([N+](=O)[O-])c1,n,n,n,103.0
O=S(Cc1ccc(Br)cc1)Cc1nnc(SCc2c(F)cccc2Cl)n1-c1ccccc1 (stereo not drawn),n,n,n,74
Cc1cc(C)n(CCC(=O)N/N=C/c2c(O)ccc3ccccc23)n1,n,n,n,87.6
Cc1ccc2nc(NC(=O)CCCC(=O)O)sc2c1,n,n,n,82
CC1=C(C(=O)Nc2ccccc2)C(c2ccc(C)cc2)N=C(Nc2nc3ccccc3o2)N1 (stereo not drawn),n,74,n,88
Cc1ccc(NS(=O)(=O)c2cc(C(=O)NCCSc3ccc(C)cc3)ccc2C)cc1,n,n,n,n
O=C(NNc1nc(Nc2ccccc2)nc(N2CCOCC2)n1)Nc1ccc(Cl)cc1,n,n,n,95
O=C(CCc1ccccc1)NC(=S)Nc1cccc(Br)c1,n,n,n,72
Cc1cc(S(=O)(=O)N2CCCCCC2)c(Cl)cc1Cl,n,n,n,80
COC(=O)c1c(NC(=O)CSc2nnc3ccccn23)sc2c1CCC2,n,n,n,n
O=C(/C=C/c1ccc(S(=O)(=O)NCc2ccco2)cc1)NCc1ccccc1Cl,n,n,n,n
O=[N+]([O-])c1ccc2nc(-c3ccc(Cl)cc3)[nH]c2c1,n,n,n,n
O=C(CN(C(=O)CCC(=O)Nc1nccs1)c1ccc(F)c(Cl)c1)NCC1CCCO1 (stereo not drawn),n,n,n,x
CCOC(=O)C1CCN(S(=O)(=O)c2ccc3[nH]c(=O)oc3c2)CC1,n,n,n,77.7
CNC(=O)C(=O)Nc1ccc(C)cc1C,n,n,n,n
Cc1ccsc1/C=N/Nc1nc(Cl)c(Cl)cc1Cl,n,n,n,n
O=c1cc(NCc2ccco2)[nH]c(=O)n1-c1ccc(Br)cc1,n,n,n,82.2
Cc1ccc(S(=O)(=O)NCCn2c(C)cc3ccccc32)cc1,x,x,x,n
CCCCCCOC(=O)C(C#N)c1nc2ccccc2nc1N1CCOCC1 (stereo not drawn),n,n,n,94
C=CCc1ccccc1OCC(O)CN1CCN(c2ccc(C)cc2)CC1 (stereo not drawn),n,n,n,79.2
OCC1(Cc2ccccc2)CCN(Cc2cnc(-c3ccc(Cl)cc3)nc2)CC1,n,n,n,73
OC[C@@H]1CCCN1Cc1nc(-c2cccs2)no1,n,n,n,n
SMILES,UPR XBP1 act,CHOP UPR activ,Bfl-1 A1 inh,CHOP inhibitor
c1ccc(-c2csc(Nc3ccc4c(c3)OCCO4)n2)cc1,n,n,n,89.8
Cc1cc2oc(=O)cc(CN3CCC(C)CC3)c2cc1Cl,n,n,n,84.7
Cc1ccc(C(O)(c2ccccc2)c2ccccc2C(C)N(C)C)c(C)c1 (stereo not drawn),n,n,n,96
CC(C)(C)NC(=O)c1ccc(COc2ccccc2Br)o1,n,n,n,n
O=C(c1ccc(F)cc1)c1c[nH]c(C(=O)NCCCN2CCOCC2)c1,n,n,n,n
Cc1ccc(-c2nc3c(c(=O)c4ccccc4n3C)c(=O)n2-c2ccc(F)cc2)cc1,n,n,n,n
c1ccc(N2CCN(Cc3ccnc4ccccc34)CC2)cc1,n,n,n,n
CCOC(=O)C1CCCN(C(=O)C2CCN(S(=O)(=O)CC)CC2)C1 (stereo not drawn),n,n,n,n
COc1cc(C(=S)N2CCOCC2)ccc1OC(=O)c1cc(OC)c(OC)c(OC)c1,n,n,n,x
CCN=C1S/C(=C\c2cn(C(C)=O)nc2-c2ccccc2)C(=O)N1CC,n,n,n,71.3
Cc1[nH]c(=O)[nH]c(=O)c1S(=O)(=O)NCC12CC3CC(CC(C3)C1)C2,n,n,n,n
CN(CC(=O)Nc1ccccc1)CC(=O)Nc1ccccc1Cl,n,n,n,x
